According to ChEMBL document CHEMBL1155485, “Pyrimidine ribonucleotides with enhanced selectivity as P2Y(6) receptor agonists: novel 4-alkyloxyimino, (S)-methanocarba, and 5'-triphosphate gamma-ester modifications” (J Med Chem, 2010):

Tested on: not listed separately
Experiment: Stability assessed as half life by HPLC in presence of human 1321N1 cell membranes
Type: ADME, cell-based
Conditions: not given
In short: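 Nucleotide (10 μL of 2 mg/mL aqueous stock) mixed with 90 μL of astrocytoma cell membrane suspension in Dulbecco's PBS pH 7.4 (final protein 14.9 μg/mL), incubated at 37°C. At intervals, aliquots were diluted tenfold in water or 5 mM TBAP and analysed by reverse-phase HPLC (TBAP–acetonitrile gradient). Half-life was taken from peak area.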

**Q.** With `CCN(CC)CC.O=c1[nH]/c(=N\OCc2ccccc2)ccn1[C@@H]1O[C@H](COP(=O)(O)OP(=O)(O)O)[C@@H](O)[C@H]1O` as the compound, how does the t1/2 read?
**A.** 26 h

**Q.** With `O=c1ccn([C@@H]2O[C@H](COP(=O)(O)OP(=O)(O)OP(=O)(O)O)[C@@H](O)[C@H]2O)c(=O)[nH]1` [URIDINE TRIPHOSPHATE] as the compound, how does the t1/2 read?
**A.** 31 h

**Q.** With `CCN(CC)CC.O=c1ccn([C@@H]2O[C@H](COP(=O)(O)OP(=O)(O)OP(=O)(O)OC3CCCCC3)[C@@H](O)[C@H]2O)c(=O)[nH]1` as the compound, how does the t1/2 read?
**A.** 62 h

**Q.** With `CCN(CC)CC.O=c1ccn([C@@H]2O[C@H](COP(=O)(O)CP(=O)(O)OP(=O)(O)O[C@H]3O[C@H](CO)[C@@H](O)[C@H](O)[C@H]3O)[C@@H](O)[C@H]2O)c(=O)[nH]1` as the compound, how does the t1/2 read?
**A.** 19 h

**Q.** For `CCN(CC)CC.O=c1ccn([C@@H]2O[C@H](COP(=O)(O)OP(=O)(O)OP(=O)(O)Oc3ccccc3)[C@@H](O)[C@H]2O)c(=O)[nH]1`, which t1/2 is on record?
**A.** 43 h

Biological target: T1, P2Y purinoceptor 2 (Homo sapiens, UniProt P41231)
Experiment: Agonist activity at human recombinant P2Y2 receptor expressed in human 1321N1 cells assessed as [3H]inositol phosphate production by scintillation proximity assay
Type: functional, cell-based
Conditions: not given
In short: (§1)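 Stably transfected 1321N1 astrocytoma cells (human P2Y2, P2Y4 or P2Y6 receptor) seeded at 20,000 cells/well two days before assay; labelled 16 h with myo-[3H]inositol (1.0 μCi) in serum-free inositol-free DMEM. Agonist added in HEPES pH 7.3/HBSS with LiCl (50 mM, fivefold stock), 30 min at 37°C; stopped with ice-cold 50 mM formic acid. [3H]inositol phosphates read by SPA.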

T1 sequence (P41231 whole entry): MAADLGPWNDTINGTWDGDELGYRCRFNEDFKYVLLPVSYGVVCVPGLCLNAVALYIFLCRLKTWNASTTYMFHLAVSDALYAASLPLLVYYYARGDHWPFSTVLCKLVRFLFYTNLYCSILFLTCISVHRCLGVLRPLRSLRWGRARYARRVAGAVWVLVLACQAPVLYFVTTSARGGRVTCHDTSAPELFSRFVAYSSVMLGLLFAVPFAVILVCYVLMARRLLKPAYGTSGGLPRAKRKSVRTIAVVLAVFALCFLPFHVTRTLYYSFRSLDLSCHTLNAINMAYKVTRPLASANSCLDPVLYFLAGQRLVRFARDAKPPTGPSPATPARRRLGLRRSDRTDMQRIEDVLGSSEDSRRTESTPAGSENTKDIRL

**Q.** For `CCN(CC)CC.O=c1[nH]/c(=N\OCc2ccccc2)ccn1[C@@H]1O[C@H](COP(=O)(O)OP(=O)(O)O)[C@@H](O)[C@H]1O`, which EC50 is on record?
**A.** 2130 nM

**Q.** With `CCN(CC)CC.O=c1ccn([C@@H]2O[C@H](COP(=O)(O)OP(=O)(O)OP(=O)(O)OC3CCCCC3)[C@@H](O)[C@H]2O)c(=O)[nH]1` as the compound, how does the EC50 read?
**A.** 2280 nM

**Q.** For `CCN(CC)CC.O=c1ccn([C@@H]2O[C@H](COP(=O)(O)OP(=O)(O)OP(=O)(O)Oc3ccccc3)[C@@H](O)[C@H]2O)c(=O)[nH]1`, which EC50 is on record?
**A.** > 10000 nM

Biological target: T1, P2Y purinoceptor 2
Experiment: Agonist activity at human recombinant P2Y2 receptor expressed in human 1321N1 cells assessed as [3H]inositol phosphate production at 10 uM by scintillation proximity assay
Type: functional, cell-based
Conditions: not given

**Q.** With `CCN(CC)CC.O=c1ccn([C@@H]2O[C@H](COP(=O)(O)OP(=O)(O)OP(=O)(O)Oc3ccccc3)[C@@H](O)[C@H]2O)c(=O)[nH]1` as the compound, how does the Activity read?
**A.** < 50%

Biological target: P2Y purinoceptor 4 (Homo sapiens, UniProt P51582)
Experiment: Agonist activity at human recombinant P2Y4 receptor expressed in human 1321N1 cells assessed as [3H]inositol phosphate production by scintillation proximity assay
Type: functional, cell-based
Conditions: not given
In short: as §1

Sequence of P2Y purinoceptor 4 (P51582 whole entry): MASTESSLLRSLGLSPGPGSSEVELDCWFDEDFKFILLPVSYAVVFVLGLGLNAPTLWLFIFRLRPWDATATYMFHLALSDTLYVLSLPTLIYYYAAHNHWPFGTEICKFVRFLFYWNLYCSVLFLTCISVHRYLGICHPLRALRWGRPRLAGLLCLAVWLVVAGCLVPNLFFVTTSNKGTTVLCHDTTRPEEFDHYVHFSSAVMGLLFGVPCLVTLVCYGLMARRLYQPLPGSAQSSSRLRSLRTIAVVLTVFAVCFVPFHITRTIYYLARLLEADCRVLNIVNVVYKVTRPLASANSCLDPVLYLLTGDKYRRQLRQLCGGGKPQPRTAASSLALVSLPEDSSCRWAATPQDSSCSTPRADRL

**Q.** For `CCN(CC)CC.O=c1[nH]/c(=N\OCc2ccccc2)ccn1[C@@H]1O[C@H](COP(=O)(O)OP(=O)(O)O)[C@@H](O)[C@H]1O`, which EC50 is on record?
**A.** 1150 nM

Organism: Homo sapiens
Experiment: Selectivity ratio of EC50 for human P2Y2 receptor to EC50 for human P2Y6 receptor
Conditions: not given

**Q.** For `CCN(CC)CC.O=c1[nH]/c(=N\OCc2ccccc2)ccn1[C@@H]1O[C@H](COP(=O)(O)OP(=O)(O)O)[C@@H](O)[C@H]1O`, which Ratio EC50 is on record?
**A.** 82

Biological target: T2, P2Y purinoceptor 6 (Homo sapiens, UniProt Q15077)
Experiment: Agonist activity at human recombinant P2Y6 receptor expressed in human 1321N1 cells assessed as [3H]inositol phosphate production up to 10 uM by scintillation proximity assay
Type: functional, cell-based
Conditions: not given
In short: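 Human 1321N1 astrocytoma cells stably expressing the human P2Y2 or P2Y6 receptor, seeded at 20,000 cells/well two days before assay. Inositol lipids labelled for 16 h with 1.0 μCi myo-[3H]inositol in serum-free, inositol-free DMEM. Agonist added in HEPES pH 7.3/HBSS with LiCl, 30 min at 37°C. Stopped with ice-cold 50 mM formic acid; [3H]inositol phosphates counted by scintillation proximity assay. Triplicates.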

T2 sequence (Q15077 whole entry): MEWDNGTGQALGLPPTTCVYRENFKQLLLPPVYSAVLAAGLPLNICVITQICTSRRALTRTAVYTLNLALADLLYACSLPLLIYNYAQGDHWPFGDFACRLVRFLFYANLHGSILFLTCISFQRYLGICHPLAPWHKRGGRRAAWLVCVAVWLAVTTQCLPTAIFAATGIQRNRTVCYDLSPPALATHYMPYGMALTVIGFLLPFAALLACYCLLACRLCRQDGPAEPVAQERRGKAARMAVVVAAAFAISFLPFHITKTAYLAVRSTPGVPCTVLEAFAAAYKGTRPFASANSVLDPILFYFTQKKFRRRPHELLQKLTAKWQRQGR

**Q.** Which Activity does the source give for `CCN(CC)CC.O=c1ccn([C@@H]2O[C@H](COP(=O)(O)CP(=O)(O)OP(=O)(O)O[C@H]3O[C@H](CO)[C@@H](O)[C@H](O)[C@H]3O)[C@@H](O)[C@H]2O)c(=O)[nH]1` here?
**A.** < 50%

**Q.** With `CCN(CC)CC.O=c1ccn([C@@H]2O[C@H](COP(=O)(O)OP(=O)(O)OP(=O)(O)Oc3ccccc3)[C@@H](O)[C@H]2O)c(=O)[nH]1` as the compound, how does the Activity read?
**A.** < 50%

Tested on: not listed separately
Experiment: Stability assessed as half life in aqueous acidic solution at pH 1.2 by HPLC
Type: physicochemical
Conditions: buffer
In short: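 Nucleotide (10 μL of 2 mg/mL aqueous stock) mixed with 90 μL of HCl/NaCl buffer pH 1.2 and held at 37°C. Aliquots taken at intervals were diluted tenfold in water or 5 mM TBAP and run on reverse-phase HPLC with a 5 mM TBAP–acetonitrile gradient. Half-life was derived from peak area.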

**Q.** With `CCN(CC)CC.O=c1[nH]/c(=N\OCc2ccccc2)ccn1[C@@H]1O[C@H](COP(=O)(O)OP(=O)(O)O)[C@@H](O)[C@H]1O` as the compound, how does the t1/2 read?
**A.** 126 h

**Q.** With `O=c1ccn([C@@H]2O[C@H](COP(=O)(O)OP(=O)(O)OP(=O)(O)O)[C@@H](O)[C@H]2O)c(=O)[nH]1` [URIDINE TRIPHOSPHATE] as the compound, how does the t1/2 read?
**A.** 23 h

**Q.** For `CCN(CC)CC.O=c1ccn([C@@H]2O[C@H](COP(=O)(O)OP(=O)(O)OP(=O)(O)OC3CCCCC3)[C@@H](O)[C@H]2O)c(=O)[nH]1`, which t1/2 is on record?
**A.** 193 h

**Q.** Which t1/2 does the source give for `CCN(CC)CC.O=c1ccn([C@@H]2O[C@H](COP(=O)(O)CP(=O)(O)OP(=O)(O)O[C@H]3O[C@H](CO)[C@@H](O)[C@H](O)[C@H]3O)[C@@H](O)[C@H]2O)c(=O)[nH]1` here?
**A.** 2.8 h

**Q.** Which t1/2 does the source give for `CCN(CC)CC.O=c1ccn([C@@H]2O[C@H](COP(=O)(O)OP(=O)(O)OP(=O)(O)Oc3ccccc3)[C@@H](O)[C@H]2O)c(=O)[nH]1` here?
**A.** 164 h

Organism: Homo sapiens
Experiment: Selectivity ratio of EC50 for human P2Y4 receptor to EC50 for human P2Y6 receptor
Conditions: not given

**Q.** With `CCN(CC)CC.O=c1[nH]/c(=N\OCc2ccccc2)ccn1[C@@H]1O[C@H](COP(=O)(O)OP(=O)(O)O)[C@@H](O)[C@H]1O` as the compound, how does the Ratio EC50 read?
**A.** 44

Biological target: T2, P2Y purinoceptor 6
Experiment: Agonist activity at human recombinant P2Y6 receptor expressed in human 1321N1 cells assessed as [3H]inositol phosphate production by scintillation proximity assay
Type: functional, cell-based
Conditions: not given
In short: as §1

**Q.** For `CCN(CC)CC.O=c1ccn([C@@H]2O[C@H](COP(=O)(O)OP(=O)(O)OP(=O)(O)OC3CCCCC3)[C@@H](O)[C@H]2O)c(=O)[nH]1`, which EC50 is on record?
**A.** 6990 nM

**Q.** For `CCN(CC)CC.O=c1ccn([C@@H]2O[C@H](COP(=O)(O)CP(=O)(O)OP(=O)(O)O[C@H]3O[C@H](CO)[C@@H](O)[C@H](O)[C@H]3O)[C@@H](O)[C@H]2O)c(=O)[nH]1`, which EC50 is on record?
**A.** > 10000 nM

**Q.** For `CCN(CC)CC.O=c1ccn([C@@H]2O[C@H](COP(=O)(O)OP(=O)(O)OP(=O)(O)Oc3ccccc3)[C@@H](O)[C@H]2O)c(=O)[nH]1`, which EC50 is on record?
**A.** 2130 nM
